This note sets out measurements from ChEMBL document CHEMBL3997796 (J Med Chem, 2017).

A word on the IC50: it is the point on the concentration scale where inhibition reaches its midpoint.

Each structure is given as a SMILES string. The source made the active and inactive calls. No cut-off for these calls is given here.

The target in assay [1] is T1, Autotaxin (Homo sapiens, UniProt Q13822). In words: Inhibition of recombinant human C-terminal FLAg-tagged ATX nucleotide pyrophosphate phosphatase activity expressed in baculovirus infected sf9 cells using pNP-TMP as substrate measured every 2 mins for 1 hr by fluorescence assay.
Assay [2] deals with T1, Autotaxin. Put plainly: Inhibition of recombinant human C-terminal FLAg-tagged ATX lysophospholipase D activity expressed in baculovirus infected sf9 cells using FRET based FS-3 substrate measured every 2 mins for 1 hr by fluorescence assay.
In assay [3] the target is T2, Glycerophosphocholine cholinephosphodiesterase ENPP6 (Homo sapiens) (UniProt Q6UWR7).
T2 sequence (whole entry): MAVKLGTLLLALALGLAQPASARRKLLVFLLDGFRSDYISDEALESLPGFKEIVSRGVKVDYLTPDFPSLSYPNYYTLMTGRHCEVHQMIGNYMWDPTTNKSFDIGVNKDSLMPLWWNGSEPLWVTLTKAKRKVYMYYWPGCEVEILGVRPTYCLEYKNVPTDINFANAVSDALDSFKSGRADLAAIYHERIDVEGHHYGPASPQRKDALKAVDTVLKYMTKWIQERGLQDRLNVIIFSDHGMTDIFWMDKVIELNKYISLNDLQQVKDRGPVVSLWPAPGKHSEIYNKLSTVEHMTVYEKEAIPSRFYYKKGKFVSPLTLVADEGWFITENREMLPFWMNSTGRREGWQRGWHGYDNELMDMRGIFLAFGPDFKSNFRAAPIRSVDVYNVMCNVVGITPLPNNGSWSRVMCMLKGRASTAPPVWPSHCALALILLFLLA
Put plainly: Inhibition of ENPP6 (unknown origin) using pNPPC as substrate measured every 2 mins for 1 hr by […]. The essentials:
(§1)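 10 nM ENPP6 or ENPP7, 10 μM pNPPC, compound 0–10 μM, triplicate; ENPP6 buffer 100 mM Tris, 500 mM NaCl, 0.05% Triton pH 9.0; ENPP7 buffer 50 mM Tris, 150 mM NaCl, 10 mM taurocholate pH 8.5; 405 nm absorbance every 2 min for 1 h.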

In assay [4] the target is T3, Ectonucleotide pyrophosphatase/phosphodiesterase family member 7 (Homo sapiens) (UniProt Q6UWV6).
T3 sequence (whole entry): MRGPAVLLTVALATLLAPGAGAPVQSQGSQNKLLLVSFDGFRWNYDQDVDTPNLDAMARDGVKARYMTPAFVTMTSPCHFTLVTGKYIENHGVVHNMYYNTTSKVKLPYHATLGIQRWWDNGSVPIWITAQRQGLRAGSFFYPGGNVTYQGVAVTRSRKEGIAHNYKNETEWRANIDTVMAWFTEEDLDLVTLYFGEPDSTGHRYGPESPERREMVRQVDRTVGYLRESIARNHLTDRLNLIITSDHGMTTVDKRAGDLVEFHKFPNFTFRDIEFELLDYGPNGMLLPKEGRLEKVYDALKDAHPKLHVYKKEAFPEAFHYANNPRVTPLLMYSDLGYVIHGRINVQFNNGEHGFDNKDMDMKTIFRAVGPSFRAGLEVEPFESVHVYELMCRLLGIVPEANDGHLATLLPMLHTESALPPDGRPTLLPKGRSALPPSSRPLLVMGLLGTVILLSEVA
In words: Inhibition of ENPP7 (unknown origin) using pNPPC as substrate measured every 2 mins for 1 hr by […]. The gist of the method: as §1

The target of assay [5] is Lysophosphatidic acid receptor 2 (Homo sapiens) (UniProt Q9HBW0). Put plainly: Antagonist activity at LPA2 receptor (unknown origin) expressed in MEF cells assessed as inhibition of LPA-induced intracellular calcium level up to 100 uM measured every 3.42 secs for 70 secs by Fura-2-AM dye based fluorescence assay. It counts as functional, cell-based. On the technique in general: Calcium flux is commonly read through the fluorescence of an indicator in the cells.
Lysophosphatidic acid receptor 2 (Homo sapiens), sequence (Q9HBW0 whole entry): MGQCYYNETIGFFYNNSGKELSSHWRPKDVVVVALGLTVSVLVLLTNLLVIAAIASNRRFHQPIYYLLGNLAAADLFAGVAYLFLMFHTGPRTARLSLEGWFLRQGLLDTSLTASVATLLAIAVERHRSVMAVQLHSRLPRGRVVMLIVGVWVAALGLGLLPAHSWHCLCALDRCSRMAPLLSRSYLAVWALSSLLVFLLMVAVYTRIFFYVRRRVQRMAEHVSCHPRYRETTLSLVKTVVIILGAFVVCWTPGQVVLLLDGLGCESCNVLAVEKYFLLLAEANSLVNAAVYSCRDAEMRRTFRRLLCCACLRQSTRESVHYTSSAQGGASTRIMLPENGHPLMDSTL

Assay [6] deals with Lysophosphatidic acid receptor 4 (Homo sapiens) (UniProt Q99677). In words: Antagonist activity at LPA4 receptor (unknown origin) expressed in CHO cells assessed as inhibition of LPA-induced intracellular calcium level up to 100 uM measured every 3.42 secs for 70 secs by Fura-2-AM dye based fluorescence assay. In kind it is functional, cell-based.
Lysophosphatidic acid receptor 4 (Homo sapiens), sequence (Q99677 whole entry): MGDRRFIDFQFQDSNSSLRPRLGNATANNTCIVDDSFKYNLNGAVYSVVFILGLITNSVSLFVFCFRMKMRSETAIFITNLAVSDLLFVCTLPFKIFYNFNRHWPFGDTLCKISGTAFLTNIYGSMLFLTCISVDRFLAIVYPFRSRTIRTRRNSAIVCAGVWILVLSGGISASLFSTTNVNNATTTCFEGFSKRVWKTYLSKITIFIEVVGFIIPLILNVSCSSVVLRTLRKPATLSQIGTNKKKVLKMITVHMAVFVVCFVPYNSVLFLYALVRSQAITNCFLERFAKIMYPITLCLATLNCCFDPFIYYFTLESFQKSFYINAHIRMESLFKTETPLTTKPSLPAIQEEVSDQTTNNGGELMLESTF
Assay [7] concerns the target Lysophosphatidic acid receptor 5 (Homo sapiens) (UniProt Q9H1C0). In words: Antagonist activity at FLAG-tagged LPA5 receptor (unknown origin) expressed in rat B103 cells assessed as inhibition of LPA-induced intracellular calcium level up to 100 uM measured every 3.42 secs for 70 secs by Fura-2-AM dye based fluorescence assay. It counts as functional, cell-based.
Assay [8] has as its target T4, Lysophosphatidic acid receptor 3 (Homo sapiens) (UniProt Q9UBY5).
T4 sequence (whole entry): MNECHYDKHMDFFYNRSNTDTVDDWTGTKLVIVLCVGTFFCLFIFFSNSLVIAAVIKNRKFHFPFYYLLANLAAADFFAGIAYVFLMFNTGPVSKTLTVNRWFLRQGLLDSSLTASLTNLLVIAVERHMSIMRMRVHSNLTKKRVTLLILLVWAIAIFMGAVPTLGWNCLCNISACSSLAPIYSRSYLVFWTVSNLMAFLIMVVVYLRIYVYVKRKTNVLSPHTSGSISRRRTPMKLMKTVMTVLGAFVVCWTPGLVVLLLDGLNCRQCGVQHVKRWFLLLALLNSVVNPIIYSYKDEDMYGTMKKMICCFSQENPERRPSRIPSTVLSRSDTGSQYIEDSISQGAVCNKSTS
Put plainly: Antagonist activity at LPA3 receptor (unknown origin) expressed in rat RH7777 cells assessed as inhibition of LPA-induced intracellular calcium level up to 100 uM measured every 3.42 secs for 70 secs by Fura-2-AM dye based fluorescence assay. It counts as functional, cell-based.

In assay [9] the target is Lysophosphatidic acid receptor 1 (Homo sapiens, UniProt Q92633). In words: Antagonist activity at LPA1 receptor (unknown origin) expressed in rat RH7777 cells assessed as inhibition of LPA-induced intracellular calcium level measured every 3.42 secs for 70 secs by Fura-2-AM dye based fluorescence assay. In kind it is functional, cell-based.
Lysophosphatidic acid receptor 1, sequence (Q92633 whole entry): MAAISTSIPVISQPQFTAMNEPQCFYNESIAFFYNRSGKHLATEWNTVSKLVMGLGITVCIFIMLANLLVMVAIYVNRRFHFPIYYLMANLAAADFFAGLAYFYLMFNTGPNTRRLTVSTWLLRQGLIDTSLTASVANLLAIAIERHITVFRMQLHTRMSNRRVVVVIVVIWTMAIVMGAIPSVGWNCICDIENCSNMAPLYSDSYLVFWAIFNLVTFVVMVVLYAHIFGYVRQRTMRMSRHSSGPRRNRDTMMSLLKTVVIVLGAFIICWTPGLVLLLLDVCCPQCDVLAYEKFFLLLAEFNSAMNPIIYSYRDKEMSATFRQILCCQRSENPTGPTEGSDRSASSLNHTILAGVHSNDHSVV

Lysophosphatidic acid receptor 5 (Homo sapiens), sequence (Q9H1C0 whole entry): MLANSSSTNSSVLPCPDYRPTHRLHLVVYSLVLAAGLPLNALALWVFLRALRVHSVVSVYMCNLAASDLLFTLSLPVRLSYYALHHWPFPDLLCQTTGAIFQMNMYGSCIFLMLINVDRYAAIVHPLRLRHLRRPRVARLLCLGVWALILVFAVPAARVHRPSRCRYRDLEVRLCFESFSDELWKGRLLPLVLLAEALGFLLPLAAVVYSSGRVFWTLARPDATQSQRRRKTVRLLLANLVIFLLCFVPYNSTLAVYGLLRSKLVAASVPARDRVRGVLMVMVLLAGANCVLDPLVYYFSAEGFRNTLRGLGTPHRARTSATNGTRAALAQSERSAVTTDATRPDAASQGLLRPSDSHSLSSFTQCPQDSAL

On to `CN(C(=O)c1cc(S(=O)(=O)N2CCOCC2)c(Cl)cc1Cl)c1cccc(F)c1`, for which the inhibition entry (on Autotaxin [1]; in assay [3]; in assay [4]) was “inactive” throughout. Moreover, the IC50 on Autotaxin [2] is more than 1000 nM.

On to `O=S(=O)(c1cc(CNc2cc(F)c(F)c(F)c2)c(Cl)cc1Cl)N1CCOCC1`, for which the inhibition result (at Autotaxin [1]; in assay [3]; in assay [4]) was “inactive” in each case.

With `N#Cc1c(F)cc(NC(=O)c2cc(S(=O)(=O)N3CCOCC3)c(Cl)cc2Cl)cc1F`, the inhibition entry (at Autotaxin [1]; in assay [3]; in assay [4]) was “inactive” throughout.

For `CN1CCN(S(=O)(=O)c2cc(C(=S)Nc3cc(Cl)c(F)c(Cl)c3)c(Cl)cc2Cl)CC1`, the inhibition entry (at Autotaxin [1]; in assay [3]; in assay [4]) was “inactive” each time.

In the case of `O=S(=O)(c1cc(-c2nc3cccc(F)c3o2)c(Cl)cc1Cl)N1CCOCC1`, the inhibition entry (on Autotaxin [1]; in assay [3]; in assay [4]) was “inactive” each time. Also, at Autotaxin [2], the concentration for half-maximal inhibition (IC50) is more than 1000 nM.

Consider `O=S(=O)(Nc1cc(F)c(F)c(F)c1)c1cc(S(=O)(=O)N2CCOCC2)c(Cl)cc1Cl`, for which the inhibition result (at Autotaxin [1]; in assay [3]; in assay [4]) was “inactive” each time. Moreover, the half-inhibitory concentration (IC50) on Autotaxin [2] is more than 1000 nM.

As to `O=S(=O)(c1cc(-c2nc3cc(F)c(F)cc3[nH]2)c(Cl)cc1Cl)N1CCOCC1`, the inhibition entry (at Autotaxin [1]; in assay [3]; in assay [4]) was “inactive” in each case. Besides, the IC50 on Autotaxin [2] is more than 1000 nM.

In the case of `CS(=O)(=O)N(C(=O)c1cc(NN2CCOCC2)c(Cl)cc1Cl)c1cc(F)c(F)c(F)c1`, the inhibition entry (at Autotaxin [1]; in assay [3]; in assay [4]) was “inactive” in each case. Moreover, on Autotaxin [2], the 50% inhibitory concentration (IC50) was more than 1000 nM.

On to `O=S(=O)(c1cc(N(S(=O)(=O)c2cccc(F)c2)S(=O)(=O)c2cccc(F)c2)c(Cl)cc1Cl)N1CCOCC1`, for which the inhibition result (at Autotaxin [1]; in assay [3]; in [4]) was “inactive” in each case. Further, at Autotaxin [2], the IC50 was more than 1000 nM.

As for `COC(=O)c1c(F)cc(NC(=O)c2cc(S(=O)(=O)N3CCOCC3)c(Cl)cc2Cl)cc1F`, the inhibition result (on Autotaxin [1]; in [3]; in [4]) was “inactive” each time.

In the case of `O=C(Nc1cc(F)c(F)c(F)c1)c1cc(NN2CCOCC2)c(Cl)cc1Cl`, the inhibition result (on Autotaxin [1]; in assay [3]; in assay [4]) was “inactive” each time. Moreover, the IC50 at Autotaxin [2] was more than 1000 nM.

Consider `O=S(=O)(c1cc(CNc2ccc(F)c(F)c2)c(Cl)cc1Cl)N1CCOCC1`, for which the inhibition result (on Autotaxin [1]; in assay [3]; in assay [4]) was “inactive” in each case. Further, the IC50 at Autotaxin [2] was more than 1000 nM.

For `CN1CCN(S(=O)(=O)c2cc(C(=O)Nc3cc(Cl)c(F)c(Cl)c3)c(Cl)cc2Cl)CC1`, the inhibition result (on Autotaxin [1]; in assay [3]; in assay [4]) was “inactive” throughout.

In the case of `O=C(Nc1cc(Cl)c(Cl)c(Cl)c1)c1cc(S(=O)(=O)N2CCOCC2)c(Cl)cc1Cl`, the inhibition result (on Autotaxin [1]; in assay [3]; in assay [4]) was “inactive” throughout. Besides, the IC50 at Autotaxin [2] is more than 1000 nM.

Regarding `COc1cc(NC(=O)c2cc(S(=O)(=O)N3CCOCC3)c(Cl)cc2Cl)cc(OC)c1OC`, the inhibition result (on Autotaxin [1]; in [3]; in [4]) was “inactive” each time. The half-inhibitory concentration (IC50) on Autotaxin [2] was more than 1000 nM.

In the case of `O=S(=O)(c1cc(C(=S)Nc2ccc(F)c(F)c2)c(Cl)cc1Cl)N1CCOCC1`, the inhibition result (on Autotaxin [1]; in assay [3]; in [4]) was “inactive” in each case. Further, on Autotaxin [2], the IC50 was 70 nM.

Turning to `O=C(Nc1cc(F)c(F)c(F)c1Br)c1cc(S(=O)(=O)N2CCOCC2)c(Cl)cc1Cl`, the inhibition result (in assay [5]; on Autotaxin [1]; in assay [6]; in assay [7]; in assay [3]; in assay [4]) was “inactive” in each case. In assay [8], the inhibition result was “inactive”. The IC50 on Autotaxin [2] was 18 nM; in assay [9] it was “Not Active”.

For `O=S(=O)(Nc1cccc(F)c1)c1cc(S(=O)(=O)N2CCOCC2)c(Cl)cc1Cl`, the inhibition entry (at Autotaxin [1]; in assay [3]; in [4]) was “inactive” throughout. Besides, the IC50 at Autotaxin [2] is more than 1000 nM.

Turning to `CN1CCN(S(=O)(=O)c2cc(C(=O)Nc3cc(F)c(F)c(F)c3)c(Cl)cc2Cl)CC1`, the inhibition entry (on Autotaxin [1]; in assay [3]; in assay [4]) was “inactive” throughout.

Turning to `O=C(Nc1c(F)c(F)c(F)c(F)c1F)c1cc(S(=O)(=O)N2CCOCC2)c(Cl)cc1Cl`, the inhibition result (on Autotaxin [1]; in assay [3]; in assay [4]) was “inactive” in each case.

In the case of `O=S(=O)(Nc1cc(S(=O)(=O)N2CCOCC2)c(Cl)cc1Cl)c1cccc(F)c1`, the inhibition entry (at Autotaxin [1]; in [3]; in [4]) was “inactive” throughout. Also, the IC50 at Autotaxin [2] is more than 1000 nM.

For the compound `COc1cc(Cl)c(C(=O)Nc2cc(F)c(C(=O)O)c(F)c2)cc1S(=O)(=O)N1CCOCC1`, the inhibition entry (at Autotaxin [1]; in assay [3]; in assay [4]) was “inactive” in each case. Moreover, the IC50 on Autotaxin [2] was more than 1000 nM.

As to `O=S(=O)(c1cc(C(=S)Nc2cccc(F)c2)c(Cl)cc1Cl)N1CCOCC1`, the inhibition result (at Autotaxin [1]; in assay [3]; in assay [4]) was “inactive” throughout.

Consider `O=S(=O)(c1cc(C(=S)Nc2cc(Cl)c(F)c(Cl)c2)c(Cl)cc1Cl)N1CCOCC1`, for which the inhibition result (at Autotaxin [1]; in assay [3]; in assay [4]) was “inactive” in each case. Moreover, the 50% inhibitory concentration (IC50) at Autotaxin [2] amounted to 98 nM.
